Measured values reported in ChEMBL document CHEMBL1817636, “Use of structure-based design to discover a potent, selective, in vivo active phosphodiesterase 10A inhibitor lead series for the treatment of schizophrenia” (J Med Chem, 2011).
Values belong to the compound of their own block, whether it stands above or below them. Calls of active or inactive are those of the source. No cut-off for these calls is given here.

How the values were obtained:
[1] = biological target: T1, cAMP and cAMP-inhibited cGMP 3',5'-cyclic phosphodiesterase 10A (Rattus norvegicus, UniProt Q9QYJ6); assay: Inhibition of recombinant rat PDE10A expressed in Sf9 cells using [3H]cAMP after 30 mins by scintillation proximity assay
T1 sequence (Q9QYJ6 whole entry): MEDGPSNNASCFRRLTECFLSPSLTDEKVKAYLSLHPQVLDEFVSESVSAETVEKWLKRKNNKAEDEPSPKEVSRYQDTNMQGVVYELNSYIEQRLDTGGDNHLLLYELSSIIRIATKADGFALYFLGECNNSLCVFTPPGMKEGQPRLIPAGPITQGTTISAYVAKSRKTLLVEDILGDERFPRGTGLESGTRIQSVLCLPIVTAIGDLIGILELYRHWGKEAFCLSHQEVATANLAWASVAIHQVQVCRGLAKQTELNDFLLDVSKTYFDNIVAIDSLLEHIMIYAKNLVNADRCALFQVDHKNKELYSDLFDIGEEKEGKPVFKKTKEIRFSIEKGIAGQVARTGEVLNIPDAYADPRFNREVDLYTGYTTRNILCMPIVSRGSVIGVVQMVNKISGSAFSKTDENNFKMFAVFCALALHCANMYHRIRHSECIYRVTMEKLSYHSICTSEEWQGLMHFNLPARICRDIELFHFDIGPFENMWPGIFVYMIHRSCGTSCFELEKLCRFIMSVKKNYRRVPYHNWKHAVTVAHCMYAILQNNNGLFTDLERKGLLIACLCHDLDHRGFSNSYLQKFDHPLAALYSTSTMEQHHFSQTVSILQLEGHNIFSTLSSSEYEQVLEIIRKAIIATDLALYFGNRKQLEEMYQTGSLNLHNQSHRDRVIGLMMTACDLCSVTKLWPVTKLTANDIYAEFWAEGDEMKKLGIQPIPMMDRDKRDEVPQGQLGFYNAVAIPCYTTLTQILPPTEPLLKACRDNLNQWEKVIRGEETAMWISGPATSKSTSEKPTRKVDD
Procedure, shortened: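 Full-length rat PDE10A clone expressed in Sf9 cells; enzyme extracted in Tris/benzamidine/EDTA/sucrose/PMSF lysis buffer, pH 7.5. 30 min at room temperature, stopped with SPA beads, counted after 10–12 h.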

[2] = Intrinsic clearance in human liver microsomes; type: ADME, Microsome
[3] = Intrinsic clearance in rat liver microsomes; type: ADME, Microsome
human MDR [4] = assay: Apparent permeability across apical to basolateral side in dog MDCK cells expressing human MDR; type: ADME, cell-based, Canis lupus familiaris; details: MDCK-MDR1
Mus musculus [5] = assay: Antipsychotic activity in CD1 mouse assessed as increase in striatal cGMP levels at 5.6 mg/kg, sc measured after 60 mins; type: functional, organism-based; set-up: dose 5.6 mg/kg
[6] = biological target: T2, cGMP-inhibited 3',5'-cyclic phosphodiesterase 3A (Homo sapiens, UniProt Q14432); assay: Inhibition of PDE3A at 1 uM
T2 sequence (Q14432 whole entry): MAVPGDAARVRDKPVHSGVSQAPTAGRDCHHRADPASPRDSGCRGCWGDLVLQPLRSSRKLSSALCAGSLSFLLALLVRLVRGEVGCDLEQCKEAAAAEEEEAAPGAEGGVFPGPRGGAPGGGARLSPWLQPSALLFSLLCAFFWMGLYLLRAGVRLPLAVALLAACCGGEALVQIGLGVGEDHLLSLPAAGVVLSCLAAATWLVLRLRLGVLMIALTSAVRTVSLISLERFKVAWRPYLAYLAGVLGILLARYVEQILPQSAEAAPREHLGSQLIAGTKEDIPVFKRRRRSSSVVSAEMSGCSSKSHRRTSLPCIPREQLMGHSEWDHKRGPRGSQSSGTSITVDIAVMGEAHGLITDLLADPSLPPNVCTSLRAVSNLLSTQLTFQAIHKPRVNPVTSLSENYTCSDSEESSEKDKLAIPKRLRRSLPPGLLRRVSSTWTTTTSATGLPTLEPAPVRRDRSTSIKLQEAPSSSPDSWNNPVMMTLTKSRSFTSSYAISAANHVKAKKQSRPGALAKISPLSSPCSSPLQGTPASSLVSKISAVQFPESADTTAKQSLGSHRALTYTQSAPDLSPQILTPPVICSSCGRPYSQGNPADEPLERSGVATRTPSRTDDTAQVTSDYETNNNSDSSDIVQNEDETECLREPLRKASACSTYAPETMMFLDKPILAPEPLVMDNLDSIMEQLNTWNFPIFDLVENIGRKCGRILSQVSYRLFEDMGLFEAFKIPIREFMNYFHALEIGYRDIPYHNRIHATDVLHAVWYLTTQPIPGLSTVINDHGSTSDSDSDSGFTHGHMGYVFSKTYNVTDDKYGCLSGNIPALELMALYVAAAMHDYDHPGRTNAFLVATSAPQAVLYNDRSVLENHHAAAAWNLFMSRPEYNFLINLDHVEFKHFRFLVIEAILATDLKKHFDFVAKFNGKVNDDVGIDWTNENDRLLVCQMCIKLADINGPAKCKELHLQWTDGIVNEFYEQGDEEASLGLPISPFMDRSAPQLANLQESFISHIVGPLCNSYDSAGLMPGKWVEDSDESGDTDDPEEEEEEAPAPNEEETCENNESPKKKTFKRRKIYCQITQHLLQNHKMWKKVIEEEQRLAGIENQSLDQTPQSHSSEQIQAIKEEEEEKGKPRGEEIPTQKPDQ

Mus musculus [7] = assay: Antipsychotic activity in sc dosed PDE10A-knock out DBA1LAC/J mouse assessed as inhibition of conditioned avoidance response administered 30 mins prior testing; type: functional
Mus musculus [8] = assay: Antipsychotic activity in sc dosed PDE10A-positive DBA1LAC/J mouse assessed as inhibition of conditioned avoidance response administered 30 mins prior testing; type: functional
Mus musculus [9] = assay: Antipsychotic activity in CD1 mouse assessed as increase in brain cGMP levels at 5.6 mg/kg, sc measured after 60 mins post dosing relative to control; type: functional; details: route subcutaneous
[10] = Selectivity ratio of IC50 for PDE3A to IC50 for rat PDE10A
human MDR [11] = assay: Efflux ratio of permeability from basolateral to apical side over apical to basolateral side in dog MDCK cells expressing human MDR; type: ADME, cell-based, Canis lupus familiaris; details: MDCK-MDR1
[12] = biological target: T2, cGMP-inhibited 3',5'-cyclic phosphodiesterase 3A; assay: Inhibition of PDE3A
[13] = Selectivity ratio IC50 for PDE4D to IC50 for rat PDE10A
[14] = Selectivity ratio IC50 for PDE5A to IC50 for rat PDE10A
[15] = Selectivity ratio IC50 for PDE11A to IC50 for rat PDE10A
[16] = Selectivity ratio IC50 for PDE6A to IC50 for rat PDE10A
[17] = Selectivity ratio IC50 for PDE9A to IC50 for rat PDE10A
[18] = Selectivity ratio IC50 for PDE1A to IC50 for rat PDE10A
[19] = Selectivity ratio IC50 for PDE8A to IC50 for rat PDE10A
[20] = Selectivity ratio IC50 for PDE2A to IC50 for rat PDE10A
[21] = Selectivity ratio IC50 for PDE7A to IC50 for rat PDE10A
Mus musculus [22] = assay: Antipsychotic activity in CD1 mouse assessed as increase in brain cGMP levels at 32 mg/kg, sc measured after 30 mins post dosing relative to control; type: functional; details: route subcutaneous
Mus musculus [23] = assay: Antipsychotic activity in CD1 mouse assessed as increase in brain cGMP levels at 32 mg/kg, sc measured after 15 mins post dosing relative to control; type: functional; details: route subcutaneous
Mus musculus [24] = assay: Antipsychotic activity in CD1 mouse assessed as increase in brain cGMP levels at 32 mg/kg, sc measured after 60 mins post dosing relative to control; type: functional; details: route subcutaneous

Compound: COc1cc2ncnc(N3CCCC(c4ccccc4)C3)c2cc1OCc1cccnc1 (stereo not drawn)
IC50 [1]: > 3200 nM

Compound: COc1cc2cncnc2cc1OCCc1ccc2ccccc2n1
CLint scaled [2]: < 7 mL/min/kg
CLint scaled [3]: 183 mL/min/kg
Papp A→B (human MDR [4]): 3 ×10⁻⁶ cm/s
Activity (Mus musculus [5]): inactive
inhibition [6]: 51%

Compound: COc1cc2ncnc(-c3cccnc3)c2cc1OCCc1ccc2ccccc2n1
ED50 (Mus musculus [7]): > 5.8 mg/kg
CLint scaled [2]: < 8 mL/min/kg
IC50 [1]: 5 nM
ED50 (Mus musculus [8]): 3.18 mg/kg
Papp A→B (human MDR [4]): 0.4 ×10⁻⁶ cm/s
Activity (Mus musculus [9]): 79%

Compound: COc1cc2ncnc(N3CCCC(c4ccccc4)C3)c2cc1OCc1ccccn1 (stereo not drawn)
IC50 [1]: > 3200 nM

Compound: COc1cc2ncnc(N3CCCC(c4ccccc4)C3)c2cc1OCc1ccncc1 (stereo not drawn)
IC50 [1]: > 3200 nM

Compound: COc1cc2ncnc(N3CCCC(c4ccccc4)C3)c2cc1OCCc1cccnc1 (stereo not drawn)
IC50 [1]: 2340 nM

Compound: COc1cc2ncnc(N3CCCC(c4ccccc4)C3)c2cc1OC (stereo not drawn) [listing 1 of 2 here]
CLint scaled [2]: 13 mL/min/kg
efflux ratio (human MDR [11]): 0.7
IC50 [12]: 8.5 nM

Compound: COc1cc2ncnc(N3CCCC(c4ccccc4)C3)c2cc1OCCc1ccccn1 (stereo not drawn)
inhibition [6]: 32%

Compound: c1ccc2nc(CCOc3ccc4ccncc4c3)ccc2c1
IC50 [1]: 809 nM

Compound: COc1cc2ncn(C)c(=O)c2cc1OCCc1ccc2ccccc2n1
CLint scaled [2]: 93 mL/min/kg
Activity (Mus musculus [22]): 79%
IC50 [1]: 12 nM
Papp A→B (human MDR [4]): 18 ×10⁻⁶ cm/s
Activity (Mus musculus [23]): 129%

Compound: COc1cc2ncnc(N3CCCC(c4ccccc4)C3)c2cc1OCCc1ccncc1 (stereo not drawn)
IC50 [1]: > 3200 nM

Compound: COc1cc2ncnc(N(C)C)c2cc1OCCc1ccc2ccccc2n1
CLint scaled [2]: 178 mL/min/kg
IC50 [1]: 14 nM
Papp A→B (human MDR [4]): 19 ×10⁻⁶ cm/s
Activity (Mus musculus [9]): 34%
Activity (Mus musculus [24]): 268%

Compound: COc1cc2ncnc(N3CCCC(c4ccccc4)C3)c2cc1OCCc1ccccc1 (stereo not drawn)
IC50 [1]: 1660 nM

Next, values leading:

IC50 [1]: 146 nM
Compound: COc1cc2ncnc(N3CCCC(c4ccccc4)C3)c2cc1OC (racemic)

Ratio IC50 [10]: > 5
Compound: COc1cc2ncnc(N3CCCC(c4ccccc4)C3)c2cc1OCCc1ccccn1 (racemic)

Ratio IC50 [13]: > 100
Ratio IC50 [14]: > 100
Ratio IC50 [15]: > 100
Ratio IC50 [16]: > 100
Ratio IC50 [17]: > 100
CLint scaled [2]: > 19 mL/min/kg
Ratio IC50 [18]: > 100
Ratio IC50 [19]: > 100
Ratio IC50 [20]: > 100
efflux ratio (human MDR [11]): > 10
Ratio IC50 [10]: > 100
Ratio IC50 [21]: > 100
Compound: COc1cc2ncnc(N3CCCC(c4ccccc4)C3)c2cc1OCCc1ccc2ccccc2n1 (stereo not drawn)

IC50 [1]: > 3200 nM
Compound: COc1cc2ncnc(N3CCCC(c4ccccc4)C3)c2cc1OCc1ccc2ccccc2n1 (stereo not drawn)

Ratio IC50 [10]: < 0.1
Compound: COc1cc2ncnc(N3CCCC(c4ccccc4)C3)c2cc1OC (stereo not drawn) [listing 2 of 2 here]

IC50 [1]: 10 nM
inhibition [6]: 11%
Compound: COc1cc2ncnc(N3CCCC(c4ccccc4)C3)c2cc1OCCCc1nc2ccccc2n1C (stereo not drawn)

IC50 [1]: 1040 nM
Ratio IC50 [10]: < 0.1
IC50 [12]: 98 nM
Compound: CCCOc1cc2c(N3CCCC(c4ccccc4)C3)ncnc2cc1OC (stereo not drawn)
